ChEMBL document CHEMBL4364256, “Design, synthesis and biological evaluation of antimicrobial diarylimine and -amine compounds targeting the interaction between the bacterial NusB and NusE proteins” (Eur J Med Chem, 2019)
In brackets after ≈: the same amount, converted by molar mass.

Columns and labels:
[1] = microbe, parasite or virus in culture; conditions: Enterobacter cloacae, ATCC 13047, 20 h
Bacillus subtilis = test: Inhibition of N-terminal LgBiT-fused Bacillus subtilis NusB expressed in Escherichia coli BL21(DE3)pLysS interaction with C- terminal SmBiT-fused Bacillus subtilis NusE expressed in Escherichia coli BL21(DE3)pLysS at 100 uM preincubated for 10 mins followed by NusE addition and measured after 10 mins by nano-glo luciferase assay relative to control
Method in brief: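 NusB and NusE were mixed 1:1 at 1 µM in PBS, with compound at 100 µM. The read-out was percent inhibition of the NusB-NusE interaction.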

Streptococcus pneumoniae = test: Antimicrobial activity against Streptococcus pneumoniae ATCC 49619 incubated for 20 hrs by microdilution method; type: functional; conditions: ATCC 49619, 20 h
Method in brief: (§1)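 Broth microdilution MIC testing done following CLSI guidelines.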

Acinetobacter baumannii = test: Antimicrobial activity against Acinetobacter baumannii ATCC 19606 incubated for 20 hrs by microdilution method; type: functional; conditions: ATCC 19606 = CIP 70.34 = JCM 6841, 20 h
Method in brief: as §1

Staphylococcus aureus [2] = test: microbe, parasite or virus in culture; conditions: ATCC 25923, 20 h
Pseudomonas aeruginosa = test: Antimicrobial activity against Pseudomonas aeruginosa ATCC 27853 incubated for 20 hrs by microdilution method; type: functional; conditions: ATCC 27853, 20 h
Method in brief: as §1

Staphylococcus aureus [3] = test: microbe, parasite or virus in culture; conditions: ATCC 29213, 20 h
Enterococcus faecium = test: Antimicrobial activity against Enterococcus faecium ATCC 19433 incubated for 20 hrs by microdilution method; type: functional; conditions: ATCC 19433, 20 h
Method in brief: as §1

| MIC [1] [µg/mL] | inhibition (Bacillus subtilis) [%] | MIC (Streptococcus pneumoniae) [µg/mL] | MIC (Acinetobacter baumannii) [µg/mL] | MIC (Staphylococcus aureus [2]) [µg/mL] | MIC (Pseudomonas aeruginosa) [µg/mL] | MIC (Staphylococcus aureus [3]) [µg/mL] | MIC (Enterococcus faecium) [µg/mL] | SMILES |
| --- | --- | --- | --- | --- | --- | --- | --- | --- |
| > 256 | 78.5 | 16 (≈ 55.9 µM) | 64 (≈ 224 µM) | 4 (≈ 14 µM) | > 256 | 16 (≈ 55.9 µM) | > 256 | O=C(O)c1cccc(/N=C/c2cc([N+](=O)[O-])ccc2O)c1 |
| > 256 | 89.1 | 64 (≈ 248 µM) | > 256 | 4 (≈ 15.5 µM) | > 256 | 8 (≈ 31 µM) | > 256 | O=[N+]([O-])c1ccc(O)c(/C=N/c2ccc(O)cc2)c1 |
| > 256 | 24.7 | > 256 | 16 (≈ 63.9 µM) | 256 (≈ 1020 µM) | > 256 | 128 (≈ 511 µM) | > 256 | C#Cc1cccc(/N=C/c2cccc([N+](=O)[O-])c2)c1 |
| > 256 | 29.3 | > 256 | 128 (≈ 509 µM) | > 256 | > 256 | > 256 | > 256 | C#Cc1cccc(/N=C/c2cc(OC)ccc2O)c1 |
| > 256 | 43.4 | 32 (≈ 109 µM) | 128 (≈ 438 µM) | 4 (≈ 13.7 µM) | > 256 | 16 (≈ 54.7 µM) | > 256 | O=[N+]([O-])c1ccc(O)c(/C=N/c2cccc3ccccc23)c1 |
| > 256 | 28.1 | 256 (≈ 1070 µM) | 256 (≈ 1070 µM) | 256 (≈ 1070 µM) | 256 (≈ 1070 µM) | > 256 | > 256 | C#Cc1cccc(/N=C/c2cc(F)ccc2O)c1 |
| > 256 | 38.8 | 128 (≈ 429 µM) | > 256 | 4 (≈ 13.4 µM) | > 256 | 32 (≈ 107 µM) | > 256 | CC(C)(C)c1ccc(/N=C/c2cc([N+](=O)[O-])ccc2O)cc1 |
| > 256 | 4.6 | 64 (≈ 262 µM) | 256 (≈ 1050 µM) | 16 (≈ 65.5 µM) | > 256 | 32 (≈ 131 µM) | 128 (≈ 524 µM) | O=[N+]([O-])c1ccc(O)c(CNc2ccccc2)c1 |
| > 256 | 96.3 | 256 (≈ 991 µM) | > 256 | 16 (≈ 62 µM) | > 256 | 64 (≈ 248 µM) | > 256 | O=[N+]([O-])c1ccc(O)c(/C=N/c2cccc(O)c2)c1 |
| > 256 | 57.7 | 64 (≈ 248 µM) | 128 (≈ 496 µM) | 4 (≈ 15.5 µM) | > 256 | 16 (≈ 62 µM) | > 256 | O=[N+]([O-])c1ccc(O)c(/C=N/c2ccccc2O)c1 |
| > 256 | 53.1 | 32 (≈ 103 µM) | > 256 | 8 (≈ 25.8 µM) | > 256 | 16 (≈ 51.6 µM) | 256 (≈ 825 µM) | O=[N+]([O-])c1ccc(O)c(/C=N/c2ccccc2C(F)(F)F)c1 |
| > 256 | 64.5 | 256 (≈ 954 µM) | > 256 | 128 (≈ 477 µM) | > 256 | 16 (≈ 59.6 µM) | > 256 | C#Cc1cccc(NCc2cccc([N+](=O)[O-])c2O)c1 |
| > 256 | 56.1 | > 256 | > 256 | > 256 | > 256 | > 256 | > 256 | C#Cc1cccc(NCc2cc([N+](=O)[O-])ccc2OC)c1 |
| > 256 | 57.1 | 8 (≈ 28.4 µM) | > 256 | 32 (≈ 114 µM) | > 256 | 16 (≈ 56.9 µM) | 32 (≈ 114 µM) | C#Cc1cccc(NCc2cc(C(=O)OC)ccc2O)c1 |

| SMILES | MIC [1] [µg/mL] | inhibition (Bacillus subtilis) [%] | MIC (Streptococcus pneumoniae) [µg/mL] | MIC (Acinetobacter baumannii) [µg/mL] | MIC (Staphylococcus aureus [2]) [µg/mL] | MIC (Pseudomonas aeruginosa) [µg/mL] | MIC (Staphylococcus aureus [3]) [µg/mL] | MIC (Enterococcus faecium) [µg/mL] |
| --- | --- | --- | --- | --- | --- | --- | --- | --- |
| CO[C@H]1/C=C/O[C@@]2(C)Oc3c(C)c(O)c4c(O)c(c(/C=N/N5CCN(C)CC5)c(O)c4c3C2=O)NC(=O)/C(C)=C\C=C\[C@H](C)[C@H](O)[C@@H](C)[C@@H](O)[C@@H](C)[C@H](OC(C)=O)[C@@H]1C [RIFAMPIN] | > 256 |  | 0.0625 (≈ 0.0759 µM) | 4 (≈ 4.86 µM) | 0.0125 (≈ 0.0152 µM) | > 256 | 0.0125 (≈ 0.0152 µM) | 2 (≈ 2.43 µM) |
